Assay outcomes from PubChem.
STAT1 act: STAT1 signaling activation. 200,000 tested, 2.6% active. activation (% of control), % at 5.5 µM. AID 932. NIH 3T3 STAT1-luciferase reporter, IFN-gamma, luminescence; 100% = IFN-gamma alone, no compound;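 active = activation above the screen-wide mean activation plus 3 SD, cut at about 130% in these data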;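 also: raw ratio to IFN-gamma control signal so 100% means no change and 0% no light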
Rad51 HR inh: Rad51 (human) homologous recombination inhibition; hRad51 DNA strand exchange, fluorescence dequenching; Q06609; 200,000 tested, 0.085% active; inhibition, % at 10 µM;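 active = inhibition above 40% at the single screening dose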;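 also: 0% = DMSO control wells and 100% = blanks with heterologous ssDNA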
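Material: hRad51 filaments on single-stranded DNA; Reagent: Donor/quencher-labelled 47-bp dsDNA substrate; Compound: 10 µM final, single point; Schedule: 37 °C 15-min filament assembly, 30-min compound preincubation, 15-min exchange; Technique: FRET fluorescence, excitation 485 nm, emission 520 nm; Benchmarks: control wells and blank wells on each plate.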
APP 5'UTR act: activates APP 5'UTR luciferase reporter. SH-SY5Y APP 5'UTR luciferase reporter, luminescence; zero percent = DMSO vehicle wells. activation, % at 2 µM. 190,000 tested, 1% active;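 active = activation above a set limit, based on mean plus 3 SD of controls, cut at about 140% in these data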
NF-kB expr up: compounds increasing NF-kB expression in human neuronal cells; NF-kB reporter expression; hits give high values; AID 1239; 190,000 tested, 1.6% active; fold change at 12.5 µM; in the data active = fold change above about 3.3
FLuc stim CS: affects firefly luciferase, flagging false hits in luciferase stimulation screens. ATPlite luciferase biochemical, luminescence, 10 min; 0 = ATP-free wells, 1 = DMSO control. P08659. 200,000 tested, under 10 active. activation factor at 10 µM;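 active = luciferase activation factor, scaled between plate controls, of at least 2 with compound at 10 µM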
Target sequence (P08659 whole entry, looked up): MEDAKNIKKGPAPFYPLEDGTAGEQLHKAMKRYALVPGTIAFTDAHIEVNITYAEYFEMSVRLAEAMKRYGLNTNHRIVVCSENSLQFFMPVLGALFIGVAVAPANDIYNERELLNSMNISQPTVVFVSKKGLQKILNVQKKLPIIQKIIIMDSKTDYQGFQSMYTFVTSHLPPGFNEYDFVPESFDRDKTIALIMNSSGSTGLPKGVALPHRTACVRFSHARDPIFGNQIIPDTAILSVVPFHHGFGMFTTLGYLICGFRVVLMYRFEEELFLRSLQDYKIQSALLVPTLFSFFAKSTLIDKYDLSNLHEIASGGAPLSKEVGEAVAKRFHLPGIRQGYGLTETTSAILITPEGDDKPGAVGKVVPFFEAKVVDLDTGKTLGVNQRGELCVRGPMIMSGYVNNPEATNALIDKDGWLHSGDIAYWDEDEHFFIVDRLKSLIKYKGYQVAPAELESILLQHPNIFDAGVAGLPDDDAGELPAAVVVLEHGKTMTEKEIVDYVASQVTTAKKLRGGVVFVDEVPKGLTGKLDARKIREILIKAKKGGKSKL
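Assay system: Luciferase/luciferin detection reagent, cell-free biochemical luciferase assay / Read-out: luciferase activation / Benchmarks: No-ATP low control, compound-free enzyme-plus-ATP high control / Medium: PBS buffer for ATP / Detection: luminescence measurement of luciferase light output / Schedule: 10 min at ambient temperature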
FLuc inhib CS: Photinus pyralis luciferase inhibition counter-screen; AID 1006; inhibition, % at 10 µM; ATPLite firefly luciferase biochemical luminescence, 10 min; 200,000 tested, 1.5% active; P08659;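 active = inhibition above about 50% when tested at 10 µM, limit read from the data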
The depositor's hits bear a star; . = no result shown. A selection: hits, their analogues and other compounds. The true share with any hit is near 3.9%.

SMILES	STAT1 act	Rad51 HR inh	APP 5'UTR act	NF-kB expr up	FLuc stim CS	FLuc inhib CS
CCCOc1ccc(CC(=O)NNC(=S)Nc2ccccc2)cc1Br	113	-9	12	3.3*	1.1	-9
Cc1nc(C(F)(F)F)ccc1C(=O)N1CCCCC1	.	11	.	.	.	.
CCC(=O)Nc1ccc2oc(-c3cccnc3)nc2c1	.	2	.	.	.	.
O=c1cc(-c2ccccc2)[nH]c2nc3ccccc3n12	94	4	116	4.8*	0.2	84*
CC(=O)Nc1ccc(-c2cc3ccccc3o2)cc1	141*	6	222*	6.5*	0.8	25
COc1ccc(C(=O)Nc2nc(-c3cccs3)cs2)cc1	137*	-1	84	1.5	0.9	8
Cc1ccnc(Nc2nc3ccccc3o2)n1	85	4	140*	1.5	0.3	69*
CCNC(=O)C1CC(=O)N(Cc2ccc3c(c2)OCO3)C(=Nc2ccc(OCC)cc2)S1 (centres undefined)	99	.	2	1.3	1	-4
O=C(Nc1ccc2c(c1)OCO2)c1c(Cl)nc2sccn12	131*	-3	32	1.1	0.9	6
COc1ccc(C(C(=O)Nc2ccc(C(C)C)cc2)N(Cc2ccco2)C(=O)CC2NC(=O)NC2=O)cc1 (centres undefined)	112	7	8	0.78	1	-1
S=C1c2ccccc2CN1c1ccccc1	107	11	19	1.7	0.9	8
CCC(C)(C(=O)NC1CCCC1)N(C(=O)CNC(=O)c1ccccc1)c1c(C)n(C)n(-c2ccccc2)c1=O (centres undefined)	94	-36	-4	0.93	1	0
CC(C)C(=O)Nc1ccc(NC(=O)c2ccccc2Cl)nc1	132*	5	33	1.9	0.7	31
CCOC(=O)c1sc(N/N=C/c2cccc(C)c2)nc1C	130*	0	15	1.6	1	3
Clc1ccc(-c2csc(N/N=C/c3cccnc3)n2)c(Cl)c1	105	.	3	1.3	1	2
CC1=Nc2cc(C(=O)NCc3ccco3)ccc2Sc2ccc(C)cc21	95	-2	-96	3.5*	1.1	-7
CCOc1ccc(C(=O)Nc2ccc3c(c2)OCCO3)cc1OC	126	13	47	1.6	0.4	60*
O=C(CCCN1C(=O)/C(=C\c2cccs2)SC1=S)NNC(=O)c1ccncc1	88	2	-17	1.3	1.1	-7
O=C(NN=C1C2CC3CC1CC(Cl)(C3)C2)c1ccccn1	121	-6	159*	1.6	1	3
Cc1cc(C(=O)COC(=O)c2cccnc2Cl)c(C)n1CC1CCCO1 (centres undefined)	24	.	132	0.44	0	96*
COCC(=O)n1nc(-c2ccc(C)cc2)nc1NCc1ccc(F)cc1	118	4	31	1.1	1	-4
COc1ccc2nc3sc(C(=O)NCCN4CCc5ccccc5C4)cc3cc2c1	129*	10	-4	1.9	0.9	7
COc1cccc2cc(-c3cn4cccc(C)c4n3)c(=O)oc12	136*	-7	57	.	.	.
O=C(COC(=O)c1c(F)cccc1F)c1ccc[nH]1	.	-3	.	.	.	.
O=C1/C(=C/N(C(=O)c2ccco2)c2ccc(Cl)cc2)Sc2ccccc21	116	-73	81	1.7	0.1	86*
SMILES	STAT1 act	Rad51 HR inh	APP 5'UTR act	NF-kB expr up	FLuc stim CS	FLuc inhib CS
Cc1cnc(Nc2nc3ccccc3o2)nc1C(=O)Nc1cccc(C(F)(F)F)c1	102	-11	-5	1.2	1.1	-8
Fc1ccc(Nc2nc(-c3ccncc3)cs2)cc1	144*	7	106	1.2	1	-1
CN(C)c1ccc(CC(=O)c2nc3ccccc3s2)cc1	134*	-16	92	1.2	1	2
N#C/C(=C\c1ccc(Cl)cc1)c1n[nH]c(Cn2cncn2)n1	98	-4	5	1	1	-5
CN(C)c1ccc(/C=C(\C#N)c2ccccn2)cc1	52	-62	95	1.6	0	97*
COc1ccc2c(c1)c(CCNNC(=O)C(C)(C)C)c(C)n2C(=O)c1ccc(Cl)cc1	.	-6	.	.	.	.
O=C(c1cc(-c2ccccn2)nc2ccccc12)N1CCN(c2ncccn2)CC1	95	1	-3	1.4	0.8	19
Oc1ccccc1-c1nc(NCC2CCCO2)c2ccccc2n1 (centres undefined)	101	3	-9	0.43	1	-2
O=C1CN(C(=O)CNCc2cccc(Cl)c2)c2ccccc2N1	.	11	.	.	.	.
Nc1ccc(Nc2nc(-c3ccncc3)cs2)cc1	112	0	40	1.6	0.4	59*
CC1(C)C2CC=C(/C=N/NC(=S)NCCc3ccccc3)C1C2 (centres undefined)	106	27	-3	0.91	1.1	-8
O=C(/C=C/Nc1ccc([N+](=O)[O-])cc1Br)c1cccc2ccccc12	96	6	149*	1.7	0.7	33
